The record followed here is ChEMBL document CHEMBL4138126, “Synthesis, antiproliferative, anti-tubulin activity, and docking study of new 1,2,4-triazoles as potential combretastatin analogues” (Eur J Med Chem, 2017).

Where only a bound is given, the exact number is not on record here.

Assay [1] has as its system HepG2. The assay can be described thus: Cytotoxicity in human HepG2 cells assessed as reduction in cell viability incubated for 48 hrs by MTT assay. It counts as functional, cell-based. The settings on record: HepG2, 48 h. Put shortly: (§1)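 HepG2 and HL60 (ATCC) grown in DMEM with 10% FBS, 2 mM L-glutamine, penicillin/streptomycin, amphotericin B at 37 °C, 5% CO2. Samples dissolved in DMSO, diluted thousandfold in assay. Cells seeded in serum-free medium, treated with serial concentrations 48 h; MTT 4 h, formazan dissolved in acidified isopropanol, A570. Triplicates averaged; viability relative to untreated/vehicle control.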
(In general: Tetrazolium assays rely on reduction of a dye to a coloured formazan, in cell work by metabolically active cells.)

The next assay deals with HL-60. The assay can be described thus: Cytotoxicity in human HL60 cells assessed as reduction in cell viability incubated for 48 hrs by MTT assay. Conditions: HL-60, 48 h. It counts as functional, cell-based. In outline: as §1
Assay [2] can be described thus: Inhibition of beta tubulin polymerisation in human HepG2 cells incubated for 2 hrs using TMB substrate by ELISA. It counts as cell-based. The settings on record: HepG2, 2 h.
For assay [3], the system named is HepG2. The assay can be described thus: Inhibition of beta tubulin polymerisation in human HepG2 cells incubated for 2 hrs using TMB substrate by ELISA relative to untreated control. It counts as cell-based. Also on record: concentration or dose not given beside the values. The settings on record: dose or concentration not given here. On the technique in general: In an ELISA, binding on a coated surface is turned into a signal by an enzyme label.

For the molecule `COc1cccc(-n2nc(C(=O)Nc3ccccc3OC)nc2-c2cc(OC)c(OC)c(OC)c2)c1`, the concentration for half-maximal inhibition (IC50) in the assay on HepG2 [1] and in the assay with HL-60 was 29.9 µM in each case.

On to `COc1cccc(-n2nc(C(=O)Nc3cc(OC)c(OC)c(OC)c3)nc2-c2cc(OC)c(OC)c(OC)c2)c1`, for which the concentration for half-maximal inhibition (IC50) in the assay on HepG2 [1] was found to be 8.51 µM; in the assay with HL-60 it was 6.02 µM.

On to `COc1cccc(CNC(=O)c2nc(-c3cc(OC)c(OC)c(OC)c3)n(-c3cccc(OC)c3)n2)c1`, for which the 50% inhibitory concentration (IC50) was 0.9 µM in the assay on HepG2 [1] and greater than 100 µM in the assay on HL-60.

On to `COc1cccc(-n2nc(C(=O)Nc3ccc(OC)c(OC)c3)nc2-c2cc(OC)c(OC)c(OC)c2)c1`, for which the figures for the IC50 in the assay on HepG2 [1] and with HL-60 were 32.5 µM and 14.2 µM, respectively.

Turning to `CCOc1ccc(-n2nc(C(=O)Nc3ccc(OC)c(OC)c3)nc2-c2cc(OC)c(OC)c(OC)c2)cc1`, the values for the IC50 in the assay on HepG2 [1] and in the assay with HL-60 were 32.8 µM and 4.3 µM, respectively.

For the molecule `CCOc1ccc(NC(=O)c2nc(-c3cc(OC)c(OC)c(OC)c3)n(-c3ccc(OCC)cc3)n2)cc1`, the IC50 in the assay with HepG2 [1] was 29.8 µM; in the assay on HL-60, 6 µM.

Turning to `CCOc1ccc(NC(=O)c2nc(-c3cc(OC)c(OC)c(OC)c3)n(-c3cccc(OC)c3)n2)cc1`, the 50% inhibitory concentration (IC50) with HepG2 [1] is 8.75 µM; in the assay on HL-60, 14.5 µM.

`COc1cccc(-n2nc(C(=O)Nc3cc(F)cc(F)c3)nc2-c2cc(OC)c(OC)c(OC)c2)c1`: the results for the IC50 (in assay [2]; with HepG2 [1]; with HL-60) were 1.3 µM, 1.38 µM and 54.2 µM, respectively. The same molecule gave an inhibition with HepG2 [3] of 65.2%.

On to `COc1cccc(-n2nc(C(=O)Nc3ccc(F)c(F)c3F)nc2-c2cc(OC)c(OC)c(OC)c2)c1`, for which the IC50 with HepG2 [1] amounted to 16.3 µM; with HL-60 it was 27.2 µM.

On to `COc1ccc(/C=C\c2cc(OC)c(OC)c(OC)c2)cc1O` [COMBRETASTATIN A4], for which the IC50 turned out to be 2.4 µM in assay [2], 2.41 µM with HepG2 [1] and 0.56 µM in the assay with HL-60. For the same molecule, the inhibition in the assay with HepG2 [3] turned out to be 72.3%.

With `COc1cccc(NC(=O)c2nc(-c3cc(OC)c(OC)c(OC)c3)n(-c3cccc(OC)c3)n2)c1`, the IC50 with HepG2 [1] and in the assay with HL-60 was 15.3 µM in each case.

Consider `COc1cccc(-n2nc(C(=O)Nc3ccc(F)c(F)c3)nc2-c2cc(OC)c(OC)c(OC)c2)c1`, for which the 50% inhibitory concentration (IC50) with HepG2 [1] turned out to be 11 µM; in the assay with HL-60, 31.3 µM.

The IC50 is the concentration that gives 50% inhibition. By inhibition is commonly meant how much of the control response was suppressed.
